# Data from ChEMBL document CHEMBL5678817, “FTBMT, a Novel and Selective GPR52 Agonist, Demonstrates Antipsychotic-Like and Procognitive Effects in Rodents, Revealing a Potential Therapeutic Agent for Schizophrenia” (J Pharmacol Exp Ther, 2017).
# pEC50: −log10 of the molar value. Calls of active or inactive are those of the source. The calls are words filed in the database; no cut-off is given here.
# Legend:
# Mus musculus [1] = experiment: Pro-cognitive activity in C57BL/6N mouse assessed as increase in Egr-2 gene expression in hippocampus at 3 to 30 mg/kg, po […]; assay type: functional, organism-based; conditions: dose 3-30 mg/kg
# [2] = molecular target: Mu-type opioid receptor (Homo sapiens) (UniProt P35372); experiment: Inhibition of mu opioid receptor (unknown origin) at 10 uM relative to control
# Procedure, shortened: (§1)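 Binding and enzyme panel run by an outside contractor against receptors, ion channels and enzymes. Each assay used a single 10 μM test concentration, and results are expressed as percent inhibition. A negative value means stimulation of receptor activity or activation of enzyme activity.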
# [3] = molecular target: G protein-coupled receptor 52 (Rattus norvegicus, UniProt A0A8I5ZQK1); experiment: Agonist activity at rat GPR52 expressed in CHO cells assessed as increase in intracellular cAMP level incubated for 30 mins by Alphascreen assay; assay type: cell-based
# Procedure, shortened: (§2)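 CHO cells stably expressing human, mouse or rat GPR52, plus naïve CHO cells, at 10,000 cells/well. Stimulated in cAMP assay buffer for 30 min at 37 °C. Intracellular cAMP read by AlphaScreen.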
# [4] = molecular target: G protein-coupled receptor 52 (Rattus norvegicus) (UniProt A0A8I5ZQK1); experiment: Agonist activity at rat GPR52 expressed in CHO cells assessed as increase in intracellular cAMP level upto 10 uM incubated for 30 mins by Alphascreen assay; assay type: cell-based; procedure, shortened: as §2
# Mus musculus [5] = experiment: Pro-cognitive activity in C57BL/6N mouse assessed as increase in c-fos gene expression in hippocampus at 3 to 30 mg/kg, po measured after 2 hrs […]; assay type: functional, organism-based; conditions: dose 3-30 mg/kg
# [6] = molecular target: Vasopressin V2 receptor (Homo sapiens) (UniProt P30518); experiment: Inhibition of Vasopressin V2 receptor (unknown origin) at 10 uM relative to control; procedure, shortened: as §1
# [7] = molecular target: G-protein coupled receptor 52 (Mus musculus) (UniProt P0C5J4); experiment: Agonist activity at mouse GPR52 expressed in CHO cells assessed as increase in intracellular cAMP level upto 10 uM incubated for 30 mins by Alphascreen assay; assay type: functional, cell-based; procedure, shortened: as §2
# [8] = molecular target: Muscarinic acetylcholine receptor M2 (Homo sapiens) (UniProt P08172); experiment: Inhibition of Muscarinic M2 receptor (unknown origin) at 10 uM relative to control
# Procedure, shortened: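 Part of a 98-target external biochemical selectivity panel that used radioligand/receptor binding-type assays. Compound tested once at 10 µM. Results are reported as % inhibition versus control; negative values mean stimulation of receptor activity.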
# [9] = molecular target: cAMP-dependent protein kinase (PKA) (Homo sapiens) (UniProt P22694+P17612+P22612); experiment: Inhibition of Protein kinase A (unknown origin) at 10 uM relative to control; assay type: protein assay
# Procedure, shortened: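 Enzyme activity assays from the same 98-target biochemical panel. Single test concentration of 10 µM. Read-out is % inhibition of enzyme activity relative to control; negative percentages indicate activation of the enzyme.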
# Chain of G protein-coupled receptor 52 (Rattus norvegicus) (A0A8I5ZQK1 as listed by the source): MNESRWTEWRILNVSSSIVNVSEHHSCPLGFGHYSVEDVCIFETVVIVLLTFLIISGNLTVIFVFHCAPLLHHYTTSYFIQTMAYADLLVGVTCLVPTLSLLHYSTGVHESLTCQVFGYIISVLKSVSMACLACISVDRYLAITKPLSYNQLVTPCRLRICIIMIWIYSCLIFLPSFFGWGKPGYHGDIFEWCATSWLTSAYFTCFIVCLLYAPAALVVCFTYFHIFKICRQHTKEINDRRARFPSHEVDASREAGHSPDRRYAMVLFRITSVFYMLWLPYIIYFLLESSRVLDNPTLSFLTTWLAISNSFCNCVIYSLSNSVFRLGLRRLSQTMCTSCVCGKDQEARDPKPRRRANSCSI
# Chain of G protein-coupled receptor 52 (A0A8I5ZQK1 whole entry): as the sequence (A0A8I5ZQK1 as listed by the source) above
# Chain of Mu-type opioid receptor (Homo sapiens) (P35372 whole entry): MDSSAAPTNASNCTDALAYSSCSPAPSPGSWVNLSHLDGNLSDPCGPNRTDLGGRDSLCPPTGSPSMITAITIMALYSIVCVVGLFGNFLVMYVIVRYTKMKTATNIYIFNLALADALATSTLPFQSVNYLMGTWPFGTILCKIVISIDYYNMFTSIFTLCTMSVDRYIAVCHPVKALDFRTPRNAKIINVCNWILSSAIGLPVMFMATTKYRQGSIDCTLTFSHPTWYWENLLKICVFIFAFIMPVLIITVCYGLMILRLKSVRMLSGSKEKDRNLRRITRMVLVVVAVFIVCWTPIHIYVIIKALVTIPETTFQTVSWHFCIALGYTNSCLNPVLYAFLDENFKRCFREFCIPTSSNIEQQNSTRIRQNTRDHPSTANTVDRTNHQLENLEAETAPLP
# Chain of Vasopressin V2 receptor (Homo sapiens) (P30518 whole entry): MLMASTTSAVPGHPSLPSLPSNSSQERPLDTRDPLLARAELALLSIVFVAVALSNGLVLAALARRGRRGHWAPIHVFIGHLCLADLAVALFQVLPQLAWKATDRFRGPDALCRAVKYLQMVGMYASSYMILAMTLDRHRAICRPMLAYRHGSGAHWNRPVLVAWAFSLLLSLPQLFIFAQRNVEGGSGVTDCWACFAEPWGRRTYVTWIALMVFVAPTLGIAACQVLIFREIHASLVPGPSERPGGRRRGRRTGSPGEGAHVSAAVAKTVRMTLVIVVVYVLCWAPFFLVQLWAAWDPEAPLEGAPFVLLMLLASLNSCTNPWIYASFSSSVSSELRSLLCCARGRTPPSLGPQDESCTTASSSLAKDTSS
# Chain of G-protein coupled receptor 52 (Mus musculus) (P0C5J4 whole entry): as the sequence (A0A8I5ZQK1 as listed by the source) above, with V14M, D250E, Q333E, G342A, R348Q counted along it
# Chain of Muscarinic acetylcholine receptor M2 (Homo sapiens) (P08172 whole entry): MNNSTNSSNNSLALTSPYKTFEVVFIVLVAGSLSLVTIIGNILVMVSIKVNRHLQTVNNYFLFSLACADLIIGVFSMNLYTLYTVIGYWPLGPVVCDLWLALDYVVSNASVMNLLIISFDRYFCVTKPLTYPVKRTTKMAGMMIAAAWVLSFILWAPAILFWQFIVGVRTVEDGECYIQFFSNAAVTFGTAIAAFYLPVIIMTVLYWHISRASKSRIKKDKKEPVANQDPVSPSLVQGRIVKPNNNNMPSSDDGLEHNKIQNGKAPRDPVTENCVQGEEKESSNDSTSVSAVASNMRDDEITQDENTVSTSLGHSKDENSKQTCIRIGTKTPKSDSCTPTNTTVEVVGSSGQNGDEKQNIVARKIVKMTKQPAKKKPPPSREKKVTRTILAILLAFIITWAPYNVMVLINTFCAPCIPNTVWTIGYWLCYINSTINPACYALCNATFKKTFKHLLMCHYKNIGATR
smiles,measurement,setting,value
Cc1cc(-n2nc(Cc3cc(F)cc(C(F)(F)F)c3)nc2C)ccc1C(N)=O [TP-024],Activity,Mus musculus [1],Active
same,inhibition,[2],-10%
same,pEC50,[3],6.87
same,Activity,[4],inactive
same,Activity,Mus musculus [5],Active
same,inhibition,[6],-1%
same,Activity,[7],inactive
same,inhibition,[8],-6%
same,inhibition,[9],17%
